From ChEMBL document CHEMBL3784943, “Structure based medicinal chemistry-driven strategy to design substituted dihydropyrimidines as potential antileishmanial agents” (Eur J Med Chem, 2016)
≈ marks a conversion by molar mass, not a printed value.

How the values were obtained:
Leishmania major = experiment: Antileishmanial activity against Leishmania major promastigotes after 72 hrs by Neubauer chamber counting; type: functional, organism-based
Leishmania donovani = experiment: Antileishmanial activity against Leishmania donovani promastigotes after 72 hrs by Neubauer chamber counting; type: functional, organism-based
Method in brief: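 Clinical isolate promastigotes grown at 24 °C in medium 199 with 10% fetal bovine serum, HEPES, sodium bicarbonate, penicillin and streptomycin. Cultures harvested after 6–7 days, washed three times in PBS, resuspended at 2 × 10^6 cells/mL and exposed to serial compound dilutions for 72 h at 24 °C with shaking. Amphotericin B positive control, DMSO negative control. Run in triplicate; IC50 from live-cell counts.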

[1] = Leishmania donovani, 72 h, read-out: IC50

| Compound | IC50 (Leishmania major) | IC50 (Leishmania donovani) | IC50 (Leishmania donovani; [1]) |
| --- | --- | --- | --- |
| COc1cc(C2NC(=O)NC(C)=C2C(C)=O)ccc1O (configuration not stated) | 0.71 µg/mL (≈ 2.57 µM) | – | – |
| CC1=C(C(=O)Nc2ccc(C(=O)/C=C/c3ccc(O)cc3)cc2)C(c2cccc(O)c2)NC(=S)N1 (configuration not stated) | 0.51 µg/mL (≈ 1.05 µM) | – | 5.58 µg/mL (≈ 11.5 µM) |
| CC1=C(C(=O)Nc2ccc(C(=O)/C=C/c3cccc([N+](=O)[O-])c3)cc2)C(c2ccc(C)cc2)NC(=S)N1 (configuration not stated) | 0.65 µg/mL (≈ 1.27 µM) | Not Active | – |
| COCC1=C(C(=O)OC)C(c2cccc([N+](=O)[O-])c2)NC(=O)N1 (configuration not stated) | 0.95 µg/mL (≈ 2.96 µM) | – | – |
| CC(=O)C1=C(CNc2ccc(C(=O)/C=C/c3cccc([N+](=O)[O-])c3)cc2)N(C)C(=O)NC1c1ccccc1 (configuration not stated) | 0.67 µg/mL (≈ 1.31 µM) | – | > 100 µg/mL |
| CC(=O)C1=C(CNc2ccc(C3=NNC(c4ccc(O)cc4)C3)cc2)N(C)C(=O)NC1c1ccccc1 (configuration not stated) | 0.47 µg/mL (≈ 0.948 µM) | – | 1.5 µg/mL (≈ 3.03 µM) |
| CC1=C(C(=O)Nc2ccc(C(=O)/C=C/c3ccc(O)cc3)cc2)C(c2ccc(C)cc2)NC(=S)N1 (configuration not stated) | 0.53 µg/mL (≈ 1.1 µM) | Not Active | – |
| CCOC(=O)C1=C(C)NC(=S)NC1c1ccc(C)cc1 (configuration not stated) | 0.63 µg/mL (≈ 2.17 µM) | – | – |
| CC1=C(C(=O)Nc2ccc(C(=O)/C=C/c3cccc([N+](=O)[O-])c3)cc2)C(c2cccc(O)c2)NC(=S)N1 (configuration not stated) | 0.58 µg/mL (≈ 1.13 µM) | Not Active | – |
| CCOC(=O)C1=C(C)NC(=S)NC1c1cccc(O)c1 (configuration not stated) [MONASTROL] | 0.65 µg/mL (≈ 2.22 µM) | – | – |

Other lines, results leading:

| IC50 (Leishmania major) | IC50 (Leishmania donovani) | IC50 (Leishmania donovani; [1]) | Compound |
| --- | --- | --- | --- |
| 0.69 µg/mL (≈ 2.65 µM) | – | – | COc1ccc(C2NC(=O)NC(C)=C2C(C)=O)cc1 (configuration not stated) |
| 0.61 µg/mL (≈ 2.65 µM) | – | – | CC(=O)C1=C(C)NC(=O)NC1c1ccccc1 (configuration not stated) |
| 0.78 µg/mL (≈ 3.17 µM) | – | – | CC(=O)C1=C(C)NC(=S)NC1c1ccccc1 (configuration not stated) |
| 0.73 µg/mL (≈ 1.93 µM) | Not Active | – | CC1=C(C(=O)/C=C/c2cccc([N+](=O)[O-])c2)C(c2ccccc2)NC(=O)N1C (configuration not stated) |
| 0.67 µg/mL (≈ 2.43 µM) | – | – | CC(=O)C1=C(C)NC(=O)NC1c1cccc([N+](=O)[O-])c1 (configuration not stated) |
| 0.63 µg/mL (≈ 1.72 µM) | Not Active | – | CC1=C(C(=O)/C=C/c2ccc(Cl)cc2)C(c2ccccc2)NC(=O)N1C (configuration not stated) |
| 0.53 µg/mL (≈ 1.06 µM) | – | 4.4 µg/mL (≈ 8.8 µM) | CC(=O)C1=C(CNc2ccc(C(=O)/C=C/c3ccc(Cl)cc3)cc2)N(C)C(=O)NC1c1ccccc1 (configuration not stated) |
| 0.63 µg/mL (≈ 2.58 µM) | – | – | CC(=O)C1=C(C)N(C)C(=O)NC1c1ccccc1 (configuration not stated) |
| 0.51 µg/mL (≈ 1.06 µM) | – | 7.5 µg/mL (≈ 15.6 µM) | CC(=O)C1=C(CNc2ccc(C(=O)/C=C/c3ccc(O)cc3)cc2)N(C)C(=O)NC1c1ccccc1 (configuration not stated) |
| 0.89 µg/mL (≈ 3.64 µM) | – | – | CC(=O)C1=C(C)NC(=O)NC1c1cccc(C)c1 (configuration not stated) |
| 0.54 µg/mL (≈ 1.16 µM) | – | > 100 µg/mL | CC(=O)C1=C(CNc2ccc(C(=O)/C=C/c3ccccc3)cc2)N(C)C(=O)NC1c1ccccc1 (configuration not stated) |
| 0.71 µg/mL (≈ 1.4 µM) | Not Active | – | CC(=O)C1=C(CNc2ccc(C(=O)/C=C/c3ccc(N(C)C)cc3)cc2)N(C)C(=O)NC1c1ccccc1 (configuration not stated) |
| 0.59 µg/mL (≈ 1.69 µM) | Not Active | – | CC1=C(C(=O)/C=C/c2ccc(O)cc2)C(c2ccccc2)NC(=O)N1C (configuration not stated) |
| 0.99 µg/mL (≈ 3.8 µM) | – | – | CCOC(=O)C1=C(C)NC(=O)NC1c1ccccc1 (configuration not stated) |
